ChEMBL document CHEMBL3102784, “Salicylanilide diethyl phosphates: synthesis, antimicrobial activity and cytotoxicity” (Bioorg Med Chem, 2014)
In brackets after ≈: the same amount, converted by molar mass.

These molecules were tested on Mycobacterium tuberculosis (assay: Antimycobacterial activity against isoniazid, rifamycin, streptomycin, ethambutol and ofloxacin, clofazimine-resistant Mycobacterium tuberculosis Praha 4 after 21 days). Details: Praha 4, 504 h.
Assay type: functional
Outline: (§1)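 Drug-resistant M. tuberculosis strains (MDR, one XDR), inoculum dilution 10^3. MIC by micromethod in Šula's semisynthetic medium at 37 °C, compounds in DMSO, concentration series as for the drug-susceptible strain. Read after 14 and 21 days.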

SMILES | MIC [µM]
CCOP(=O)(OCC)Oc1cc(Cl)ccc1C(=O)Nc1ccc(C(F)(F)F)cc1 | 1 (≈ 0.452 µg/mL)
CCOP(=O)(OCC)Oc1ccc(Br)cc1C(=O)Nc1ccc(Cl)c(Cl)c1 | 1 (≈ 0.497 µg/mL)
CCOP(=O)(OCC)Oc1ccc(Br)cc1C(=O)Nc1ccc(C(F)(F)F)cc1 | 1 (≈ 0.496 µg/mL)
CCOP(=O)(OCC)Oc1ccc(Cl)cc1C(=O)Nc1ccc(Cl)c(Cl)c1 | 1 (≈ 0.453 µg/mL)
CCOP(=O)(OCC)Oc1ccc(Cl)cc1C(=O)Nc1ccc(C(F)(F)F)cc1 | 1 (≈ 0.452 µg/mL)
NNC(=O)c1ccncc1 [ISONIAZID] | 16 (≈ 2.19 µg/mL)

The molecules below were run on Mycobacterium tuberculosis (assay: Antimycobacterial activity against isoniazid, rifamycin, streptomycin, ethambutol and ofloxacin, clofazimine-resistant Mycobacterium tuberculosis Praha 4 after 14 days). Details: Praha 4, 336 h.
Assay type: functional
Outline: as §1

SMILES | MIC [µM]
CCOP(=O)(OCC)Oc1cc(Cl)ccc1C(=O)Nc1ccc(C(F)(F)F)cc1 | 1 (≈ 0.452 µg/mL)
CCOP(=O)(OCC)Oc1ccc(Br)cc1C(=O)Nc1ccc(Cl)c(Cl)c1 | 1 (≈ 0.497 µg/mL)
CCOP(=O)(OCC)Oc1ccc(Br)cc1C(=O)Nc1ccc(C(F)(F)F)cc1 | 1 (≈ 0.496 µg/mL)
CCOP(=O)(OCC)Oc1ccc(Cl)cc1C(=O)Nc1ccc(Cl)c(Cl)c1 | 1 (≈ 0.453 µg/mL)
CCOP(=O)(OCC)Oc1ccc(Cl)cc1C(=O)Nc1ccc(C(F)(F)F)cc1 | 1 (≈ 0.452 µg/mL)
NNC(=O)c1ccncc1 [ISONIAZID] | 16 (≈ 2.19 µg/mL)

These molecules were tested on Mycobacterium tuberculosis (assay: Antimycobacterial activity against isoniazid, rifamycin, streptomycin, ethambutol, clofazimine, ofloxacin, gentamicin and amikacin-resistant Mycobacterium tuberculosis Praha 131 after 21 days). Details: Praha 131, 504 h.
Assay type: functional
Outline: as §1

SMILES | MIC [µM]
CCOP(=O)(OCC)Oc1cc(Cl)ccc1C(=O)Nc1ccc(C(F)(F)F)cc1 | 1 (≈ 0.452 µg/mL)
CCOP(=O)(OCC)Oc1ccc(Br)cc1C(=O)Nc1ccc(Cl)c(Cl)c1 | 1 (≈ 0.497 µg/mL)
CCOP(=O)(OCC)Oc1ccc(Br)cc1C(=O)Nc1ccc(C(F)(F)F)cc1 | 1 (≈ 0.496 µg/mL)
CCOP(=O)(OCC)Oc1ccc(Cl)cc1C(=O)Nc1ccc(Cl)c(Cl)c1 | 1 (≈ 0.453 µg/mL)
CCOP(=O)(OCC)Oc1ccc(Cl)cc1C(=O)Nc1ccc(C(F)(F)F)cc1 | 1 (≈ 0.452 µg/mL)
NNC(=O)c1ccncc1 [ISONIAZID] | 16 (≈ 2.19 µg/mL)

What follows are molecules tested on Mycobacterium tuberculosis (assay: Antimycobacterial activity against isoniazid, rifamycin, streptomycin, ethambutol, clofazimine, ofloxacin, gentamicin and amikacin-resistant Mycobacterium tuberculosis Praha 131 after 14 days). Details: Praha 131, 336 h.
Assay type: functional
Outline: as §1

SMILES | MIC [µM]
CCOP(=O)(OCC)Oc1cc(Cl)ccc1C(=O)Nc1ccc(C(F)(F)F)cc1 | 1 (≈ 0.452 µg/mL)
CCOP(=O)(OCC)Oc1ccc(Br)cc1C(=O)Nc1ccc(Cl)c(Cl)c1 | 1 (≈ 0.497 µg/mL)
CCOP(=O)(OCC)Oc1ccc(Br)cc1C(=O)Nc1ccc(C(F)(F)F)cc1 | 1 (≈ 0.496 µg/mL)
CCOP(=O)(OCC)Oc1ccc(Cl)cc1C(=O)Nc1ccc(Cl)c(Cl)c1 | 1 (≈ 0.453 µg/mL)
CCOP(=O)(OCC)Oc1ccc(Cl)cc1C(=O)Nc1ccc(C(F)(F)F)cc1 | 1 (≈ 0.452 µg/mL)
NNC(=O)c1ccncc1 [ISONIAZID] | 16 (≈ 2.19 µg/mL)

These molecules were tested on Mycobacterium tuberculosis (assay: Antimycobacterial activity against isoniazid, rifamycin, streptomycin, ethambutol and clofazimine-resistant Mycobacterium tuberculosis Praha 1 after 21 days). Details: Praha 1, 504 h.
Assay type: functional
Outline: as §1

SMILES | MIC [µM]
CCOP(=O)(OCC)Oc1cc(Cl)ccc1C(=O)Nc1ccc(C(F)(F)F)cc1 | 1 (≈ 0.452 µg/mL)
CCOP(=O)(OCC)Oc1ccc(Br)cc1C(=O)Nc1ccc(Cl)c(Cl)c1 | 1 (≈ 0.497 µg/mL)
CCOP(=O)(OCC)Oc1ccc(Br)cc1C(=O)Nc1ccc(C(F)(F)F)cc1 | 1 (≈ 0.496 µg/mL)
CCOP(=O)(OCC)Oc1ccc(Cl)cc1C(=O)Nc1ccc(Cl)c(Cl)c1 | 1 (≈ 0.453 µg/mL)
CCOP(=O)(OCC)Oc1ccc(Cl)cc1C(=O)Nc1ccc(C(F)(F)F)cc1 | 1 (≈ 0.452 µg/mL)
NNC(=O)c1ccncc1 [ISONIAZID] | 16 (≈ 2.19 µg/mL)

Each molecule was assayed on Mycobacterium tuberculosis (assay: Antimycobacterial activity against isoniazid, rifamycin, streptomycin, ethambutol and clofazimine-resistant Mycobacterium tuberculosis Praha 1 after 14 days). Details: Praha 1, 336 h.
Assay type: functional
Outline: as §1

SMILES | MIC [µM]
CCOP(=O)(OCC)Oc1cc(Cl)ccc1C(=O)Nc1ccc(C(F)(F)F)cc1 | 1 (≈ 0.452 µg/mL)
CCOP(=O)(OCC)Oc1ccc(Br)cc1C(=O)Nc1ccc(Cl)c(Cl)c1 | 1 (≈ 0.497 µg/mL)
CCOP(=O)(OCC)Oc1ccc(Br)cc1C(=O)Nc1ccc(C(F)(F)F)cc1 | 1 (≈ 0.496 µg/mL)
CCOP(=O)(OCC)Oc1ccc(Cl)cc1C(=O)Nc1ccc(Cl)c(Cl)c1 | 1 (≈ 0.453 µg/mL)
CCOP(=O)(OCC)Oc1ccc(Cl)cc1C(=O)Nc1ccc(C(F)(F)F)cc1 | 1 (≈ 0.452 µg/mL)
NNC(=O)c1ccncc1 [ISONIAZID] | 16 (≈ 2.19 µg/mL)

The molecules below were run on Mycobacterium tuberculosis (assay: Antimycobacterial activity against isoniazid, rifamycin and streptomycin-resistant Mycobacterium tuberculosis 9449/2006 after 21 days). Details: 9449/2006, 504 h.
Assay type: functional
Outline: as §1

SMILES | MIC [µM]
CCOP(=O)(OCC)Oc1cc(Cl)ccc1C(=O)Nc1ccc(C(F)(F)F)cc1 | 1 (≈ 0.452 µg/mL)
CCOP(=O)(OCC)Oc1ccc(Br)cc1C(=O)Nc1ccc(Cl)c(Cl)c1 | 1 (≈ 0.497 µg/mL)
CCOP(=O)(OCC)Oc1ccc(Br)cc1C(=O)Nc1ccc(C(F)(F)F)cc1 | 1 (≈ 0.496 µg/mL)
CCOP(=O)(OCC)Oc1ccc(Cl)cc1C(=O)Nc1ccc(Cl)c(Cl)c1 | 1 (≈ 0.453 µg/mL)
CCOP(=O)(OCC)Oc1ccc(Cl)cc1C(=O)Nc1ccc(C(F)(F)F)cc1 | 1 (≈ 0.452 µg/mL)
NNC(=O)c1ccncc1 [ISONIAZID] | 16 (≈ 2.19 µg/mL)

Each molecule was assayed on Mycobacterium tuberculosis (assay: Antimycobacterial activity against isoniazid, rifamycin and streptomycin-resistant Mycobacterium tuberculosis 9449/2006 after 14 days). Details: 9449/2006, 336 h.
Assay type: functional
Outline: as §1

SMILES | MIC [µM]
CCOP(=O)(OCC)Oc1cc(Cl)ccc1C(=O)Nc1ccc(C(F)(F)F)cc1 | 1 (≈ 0.452 µg/mL)
CCOP(=O)(OCC)Oc1ccc(Br)cc1C(=O)Nc1ccc(Cl)c(Cl)c1 | 1 (≈ 0.497 µg/mL)
CCOP(=O)(OCC)Oc1ccc(Br)cc1C(=O)Nc1ccc(C(F)(F)F)cc1 | 1 (≈ 0.496 µg/mL)
CCOP(=O)(OCC)Oc1ccc(Cl)cc1C(=O)Nc1ccc(Cl)c(Cl)c1 | 1 (≈ 0.453 µg/mL)
CCOP(=O)(OCC)Oc1ccc(Cl)cc1C(=O)Nc1ccc(C(F)(F)F)cc1 | 1 (≈ 0.452 µg/mL)
NNC(=O)c1ccncc1 [ISONIAZID] | 16 (≈ 2.19 µg/mL)

The molecules below were run on Mycobacterium tuberculosis (assay: Antimycobacterial activity against isoniazid, rifampicin, rifabutin, streptomycin and ethambutol-resistant Mycobacterium tuberculosis 234/2005 after 21 days). Details: 234/2005, 504 h.
Assay type: functional
Outline: as §1

SMILES | MIC [µM]
CCOP(=O)(OCC)Oc1cc(Cl)ccc1C(=O)Nc1ccc(C(F)(F)F)cc1 | 1 (≈ 0.452 µg/mL)
CCOP(=O)(OCC)Oc1ccc(Br)cc1C(=O)Nc1ccc(Cl)c(Cl)c1 | 1 (≈ 0.497 µg/mL)
CCOP(=O)(OCC)Oc1ccc(Br)cc1C(=O)Nc1ccc(C(F)(F)F)cc1 | 1 (≈ 0.496 µg/mL)
CCOP(=O)(OCC)Oc1ccc(Cl)cc1C(=O)Nc1ccc(Cl)c(Cl)c1 | 1 (≈ 0.453 µg/mL)
CCOP(=O)(OCC)Oc1ccc(Cl)cc1C(=O)Nc1ccc(C(F)(F)F)cc1 | 1 (≈ 0.452 µg/mL)
NNC(=O)c1ccncc1 [ISONIAZID] | 16 (≈ 2.19 µg/mL)

The molecules below were run on Mycobacterium tuberculosis (assay: Antimycobacterial activity against isoniazid, rifampicin, rifabutin, streptomycin and ethambutol-resistant Mycobacterium tuberculosis 234/2005 after 14 days). Details: 234/2005, 336 h.
Assay type: functional
Outline: as §1

SMILES | MIC [µM]
CCOP(=O)(OCC)Oc1cc(Cl)ccc1C(=O)Nc1ccc(C(F)(F)F)cc1 | 1 (≈ 0.452 µg/mL)
CCOP(=O)(OCC)Oc1ccc(Br)cc1C(=O)Nc1ccc(Cl)c(Cl)c1 | 1 (≈ 0.497 µg/mL)
CCOP(=O)(OCC)Oc1ccc(Br)cc1C(=O)Nc1ccc(C(F)(F)F)cc1 | 1 (≈ 0.496 µg/mL)
CCOP(=O)(OCC)Oc1ccc(Cl)cc1C(=O)Nc1ccc(Cl)c(Cl)c1 | 1 (≈ 0.453 µg/mL)
CCOP(=O)(OCC)Oc1ccc(Cl)cc1C(=O)Nc1ccc(C(F)(F)F)cc1 | 1 (≈ 0.452 µg/mL)
NNC(=O)c1ccncc1 [ISONIAZID] | 16 (≈ 2.19 µg/mL)
